These results are taken from ChEMBL document CHEMBL3576843, “Neopetrocyclamines A and B, polycyclic diamine alkaloids from the sponge Neopetrosia cf exigua” (2015).

In general, GI50 refers to the concentration giving 50% growth inhibition. A higher GI50 goes with less potent growth inhibition.

Common to all, as to assay type: functional
The test system of one assay is UO-31. The assay is described as follows: Cytotoxicity against human UO31 cells after 48 hrs by XTT assay. To be noted: UO-31, 48 h. The method in brief: (§1)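 Cells seeded at 5000/well in medium lacking phenol red and antibiotics, allowed 60 min to attach, then compound dilutions or DMSO solvent control added. Incubated 48 h with compound; viability measured by XTT proliferation assay per kit protocol; growth inhibition expressed as GI50.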

Another assay deals with A498. Nature of the assay: Cytotoxicity against human A498 cells after 48 hrs by XTT assay. To be noted: A498, 48 h. A digest of the protocol:
as §1

The test system of another assay is SF-295. The assay is described as follows: Cytotoxicity against human SF295 cells after 48 hrs by XTT assay. The note with it: SF-295, 48 h. A digest of the protocol:
as §1

Consider `C1=C/[C@H]2[C@@H]3CCCC[C@H]3C[C@H]2NCCCN[C@@H]2C[C@@H]3CCCC[C@H]3[C@@H]2/C=C/1`, for which the concentration for 50% growth inhibition (GI50) in the assay on UO-31 amounted to 3 µM; in the assay on A498, 2.9 µM; in the assay on SF-295 it was 0.8 µM.

Turning to `C1=C[C@H]2/C=C/CCCCC/C=C\CCN3C=[N+](CCC3)C[C@H]2[C@@H]2CCCC[C@@H]12`, the GI50 in the assay on UO-31, with A498 and in the assay on SF-295 was greater than 20 µM in each case.

Consider `C1=C[C@H]2/C=C/CCCCC/C=C\CCNCCCNC[C@H]2[C@@H]2CCCC[C@@H]12`, for which the GI50 in the assay with UO-31, with A498 and in the assay on SF-295 was greater than 20 µM each time.

Take `C1=C/[C@H]2[C@@H]3CCCC[C@H]3C[C@@H]2NCCCN[C@@H]2C[C@@H]3CCCC[C@H]3[C@@H]2/C=C/1` [HALICLONADIAMINE]: the values for the GI50 in the assay with UO-31, in the assay on A498 and with SF-295 were 8 µM, 5.9 µM and 6.3 µM, respectively.
